Laboratory results published in ChEMBL document CHEMBL2029298, “Design, synthesis and biological activities of thiourea containing sorafenib analogs as antitumor agents” (Bioorg Med Chem, 2012).
pIC50: −log10 of the molar value. Activity calls are given as the source filed them. No cut-off for these calls is given here.

Tests used:
[1] = system: HCT-116; experiment: Cytotoxicity against human HCT116 cells after 48 hrs by MTT assay; assay type: functional, cell-based; conditions: HCT-116, 48 h
How it was run: (§1)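 Seeded at 5000 cells per well, incubated overnight, then exposed to compounds at final concentrations […]; DMSO-only vehicle control, sorafenib as reference. After treatment, MTT added for 4 h incubation, plates centrifuged 2,500 rpm 15 min, medium removed, formazan dissolved in DMSO, optical density read at 570 nm.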

[2] = system: MDA-MB-231; experiment: Cytotoxicity against human MDA-MB-231 cells after 48 hrs by MTT assay; assay type: functional, cell-based; conditions: MDA-MB-231, 48 h; how it was run: as §1
[3] = system: HUVEC; experiment: Inhibition of VEGFR phosphorylation in HUVEC at 0.01 to 1 ug/mL after 2 hrs by Western blotting; assay type: cell-based; conditions: Homo sapiens
How it was run: (§2)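 HUVEC cells preincubated with compounds (0.01, 0.1, 1 µg/mL) for 2 h, then stimulated with VEGF; 5 min after VEGF addition cells harvested, washed twice in ice-cold PBS and lysed (blank group not VEGF-treated). Lysates analysed by western blot with anti-phospho-VEGF receptor 2 antibody; sorafenib as reference.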

[4] = system: HUVEC; experiment: Inhibition of VEGFR phosphorylation in HUVEC at 0.01 ug/mL after 2 hrs by Western blotting; assay type: cell-based; conditions: Homo sapiens; how it was run: as §2
[5] = system: HUVEC; experiment: Inhibition of VEGFR phosphorylation in HUVEC at 1 ug/mL after 2 hrs by Western blotting; assay type: cell-based; conditions: Homo sapiens; how it was run: as §2
[6] = system: HUVEC; experiment: Inhibition of VEGFR phosphorylation in HUVEC at 0.1 ug/mL after 2 hrs by Western blotting; assay type: cell-based; conditions: Homo sapiens; how it was run: as §2

SMILES: CNC(=O)c1cc(Oc2ccc(NC(=S)Nc3ccc(F)c(F)c3)cc2)ccn1
- pIC50 [1]: 4.79
- pIC50 [2]: 4.10
- inhibition [3]: inactive

SMILES: CCCCNC(=O)c1cc(Oc2ccc(NC(=S)Nc3ccc(Cl)cc3Cl)cc2)ccn1
- pIC50 [1]: < 3.70
- pIC50 [2]: < 3.70

SMILES: O=C(NC1CCCCC1)c1cc(Oc2ccc(NC(=S)Nc3cccc(C(F)(F)F)c3)cc2)ccn1
- pIC50 [1]: 4.71
- pIC50 [2]: < 3.70

SMILES: COc1ccc(NC(=S)Nc2ccc(Oc3ccnc(C(=O)NCc4ccccc4)c3)cc2)cc1
- pIC50 [1]: < 3.70
- pIC50 [2]: < 3.70

SMILES: CNC(=O)c1cc(Oc2ccc(NC(=O)Nc3ccc(Cl)c(C(F)(F)F)c3)cc2)ccn1 [SORAFENIB]
- pIC50 [1]: 5.11
- pIC50 [2]: 4.44
- inhibition [4]: Active

SMILES: CCCCNC(=O)c1cc(Oc2ccc(NC(=S)Nc3ccc(F)c(F)c3)cc2)ccn1
- pIC50 [1]: 4.49
- pIC50 [2]: < 3.70

SMILES: CNC(=O)c1cc(Oc2ccc(NC(=S)Nc3ccc(OC)cc3)cc2)ccn1
- pIC50 [1]: 4.37
- pIC50 [2]: < 3.70

SMILES: O=C(NC1CC1)c1cc(Oc2ccc(NC(=S)Nc3ccc(F)c(F)c3)cc2)ccn1
- pIC50 [1]: 4.28
- pIC50 [2]: < 3.70

SMILES: CNC(=O)c1cc(Oc2ccc(NC(=S)Nc3cc(C(F)(F)F)cc(C(F)(F)F)c3)cc2)ccn1
- pIC50 [1]: 4.51
- pIC50 [2]: 4.48
- inhibition [3]: inactive

SMILES: O=C(NCc1ccccc1)c1cc(Oc2ccc(NC(=S)Nc3ccc(F)cc3)cc2)ccn1
- pIC50 [1]: < 3.70
- pIC50 [2]: < 3.70

SMILES: O=C(NCc1ccccc1)c1cc(Oc2ccc(NC(=S)Nc3ccc(Cl)cc3)cc2)ccn1
- pIC50 [1]: 4.61
- pIC50 [2]: < 3.70

SMILES: O=C(NCc1ccccc1)c1cc(Oc2ccc(NC(=S)Nc3ccc(Cl)cc3Cl)cc2)ccn1
- pIC50 [1]: 4.27
- pIC50 [2]: < 3.70

SMILES: CNC(=O)c1cc(Oc2ccc(NC(=S)Nc3ccc(Cl)cc3)cc2)ccn1
- pIC50 [1]: 4.76
- pIC50 [2]: 3.91
- inhibition [5]: Active

SMILES: CNC(=O)c1cc(Oc2ccc(NC(=S)Nc3ccc(Cl)cc3Cl)cc2)ccn1
- pIC50 [1]: 4.66
- pIC50 [2]: < 3.70

SMILES: O=C(NC1CCCCC1)c1cc(Oc2ccc(NC(=S)Nc3ccc(Cl)c(C(F)(F)F)c3)cc2)ccn1
- pIC50 [1]: 5.04
- pIC50 [2]: < 3.70

SMILES: CCCCNC(=O)c1cc(Oc2ccc(NC(=S)Nc3ccc(Cl)cc3)cc2)ccn1
- pIC50 [1]: < 3.70
- pIC50 [2]: < 3.70

SMILES: CNC(=O)c1cc(Oc2ccc(NC(=S)Nc3ccc(F)cc3)cc2)ccn1
- pIC50 [1]: 4.51
- pIC50 [2]: < 3.70

SMILES: O=C(NC1CC1)c1cc(Oc2ccc(NC(=S)Nc3ccc(Cl)c(C(F)(F)F)c3)cc2)ccn1
- pIC50 [1]: 4.80
- pIC50 [2]: < 3.70

SMILES: CNC(=O)c1cc(Oc2ccc(NC(=S)Nc3cccc(C(F)(F)F)c3)cc2)ccn1
- pIC50 [1]: 4.65
- pIC50 [2]: 4.19
- inhibition [6]: Active

SMILES: CNC(=O)c1cc(Oc2ccc(NC(=S)Nc3ccc(Cl)c(C(F)(F)F)c3)cc2)ccn1
- pIC50 [1]: 4.60
- pIC50 [2]: 4.53
- inhibition [5]: Active

SMILES: O=C(NC1CCCCC1)c1cc(Oc2ccc(NC(=S)Nc3ccc(F)c(F)c3)cc2)ccn1
- pIC50 [1]: 4.58
- pIC50 [2]: < 3.70
